The results in this text go back to ChEMBL document CHEMBL5649170, “Sustained microglial depletion with CSF1R inhibitor impairs parenchymal plaque development in an Alzheimer's disease model” (Nat Commun, 2019).

Usually IC50 stands for the concentration that gives 50% inhibition. The AUC(0-inf) is the area under the concentration-time curve extrapolated to infinity. A higher AUC(0-inf) goes with more exposure.

The subject of series [1] is Mus musculus. Description: Antialzheimer activity in 5XFAD mouse assessed as microglial numbers by measuring number of Iba positive cells per FOV in […] cortex at 75 ppm administered as rodent chow starting from 1.5 months and measured after 5 months by immunolabeling based confocal microscopic analysis (reference value: 176 to 654). It is filed as functional. Particulars: route po, time 3.5 months, 2555 h. Summed up:
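5xFAD mice fed PLX3397 at 75 ppm in AIN-76A chow from 1.5 to 5 months of age; retrosplenial and somatosensory cortex sections stained with Thio-S and immunolabeled for IBA1; confocal imaging, IBA1+ cells and plaques quantified per region; two-tailed independent t-test, n = 4–5 per group, mean ± SEM.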

Series [2] deals with Calcium/calmodulin-dependent protein kinase type II subunit beta (Homo sapiens, UniProt Q13554). Briefly: Inhibition of CAMK2B (unknown origin).
Sequence of Calcium/calmodulin-dependent protein kinase type II subunit beta (Q13554 whole entry): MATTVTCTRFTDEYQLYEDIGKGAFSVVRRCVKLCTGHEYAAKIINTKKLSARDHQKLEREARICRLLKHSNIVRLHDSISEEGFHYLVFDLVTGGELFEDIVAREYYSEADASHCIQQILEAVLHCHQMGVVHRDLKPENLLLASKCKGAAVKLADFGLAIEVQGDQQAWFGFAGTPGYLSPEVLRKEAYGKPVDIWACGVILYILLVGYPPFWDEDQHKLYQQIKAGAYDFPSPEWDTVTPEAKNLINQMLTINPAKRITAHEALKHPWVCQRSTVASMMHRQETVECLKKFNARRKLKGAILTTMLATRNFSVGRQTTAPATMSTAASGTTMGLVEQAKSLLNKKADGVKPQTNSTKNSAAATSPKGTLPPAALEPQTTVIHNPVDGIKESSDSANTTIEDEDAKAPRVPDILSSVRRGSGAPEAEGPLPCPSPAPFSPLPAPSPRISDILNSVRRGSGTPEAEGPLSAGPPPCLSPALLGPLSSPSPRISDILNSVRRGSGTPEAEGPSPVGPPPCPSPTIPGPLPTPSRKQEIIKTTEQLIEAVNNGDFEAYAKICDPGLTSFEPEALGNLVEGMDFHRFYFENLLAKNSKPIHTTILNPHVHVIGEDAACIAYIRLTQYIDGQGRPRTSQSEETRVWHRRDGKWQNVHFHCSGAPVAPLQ
Series [3] is described as follows: Inhibition of CDK2/CyclinA (unknown origin). On the set-up: species or system Homo sapiens.
In series [4] the target is Casein kinase I isoform gamma-3 (Homo sapiens, UniProt Q9Y6M4). Description: Inhibition of CSNK1G3 (unknown origin).
Sequence of Casein kinase I isoform gamma-3 (Q9Y6M4 whole entry, canonical isoform): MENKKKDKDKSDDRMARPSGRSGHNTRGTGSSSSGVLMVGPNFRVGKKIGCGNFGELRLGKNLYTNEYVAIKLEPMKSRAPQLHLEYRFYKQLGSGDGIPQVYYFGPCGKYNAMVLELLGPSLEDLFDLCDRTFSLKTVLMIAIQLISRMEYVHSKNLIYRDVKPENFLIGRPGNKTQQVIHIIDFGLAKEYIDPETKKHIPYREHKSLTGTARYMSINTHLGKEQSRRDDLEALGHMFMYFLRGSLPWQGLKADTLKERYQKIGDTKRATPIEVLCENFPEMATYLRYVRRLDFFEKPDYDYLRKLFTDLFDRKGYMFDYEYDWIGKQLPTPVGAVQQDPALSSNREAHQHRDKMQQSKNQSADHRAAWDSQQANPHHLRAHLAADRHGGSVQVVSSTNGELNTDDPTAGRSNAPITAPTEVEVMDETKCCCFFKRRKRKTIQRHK
A further series addresses Ephrin type-B receptor 1 (Homo sapiens, UniProt P54762). Briefly: Inhibition of EPHB1 (unknown origin).
The target in series [5] is G protein-coupled receptor kinase 6 (Homo sapiens, UniProt P43250). Description: Inhibition of GRK6 (unknown origin).
Sequence of G protein-coupled receptor kinase 6 (P43250 whole entry): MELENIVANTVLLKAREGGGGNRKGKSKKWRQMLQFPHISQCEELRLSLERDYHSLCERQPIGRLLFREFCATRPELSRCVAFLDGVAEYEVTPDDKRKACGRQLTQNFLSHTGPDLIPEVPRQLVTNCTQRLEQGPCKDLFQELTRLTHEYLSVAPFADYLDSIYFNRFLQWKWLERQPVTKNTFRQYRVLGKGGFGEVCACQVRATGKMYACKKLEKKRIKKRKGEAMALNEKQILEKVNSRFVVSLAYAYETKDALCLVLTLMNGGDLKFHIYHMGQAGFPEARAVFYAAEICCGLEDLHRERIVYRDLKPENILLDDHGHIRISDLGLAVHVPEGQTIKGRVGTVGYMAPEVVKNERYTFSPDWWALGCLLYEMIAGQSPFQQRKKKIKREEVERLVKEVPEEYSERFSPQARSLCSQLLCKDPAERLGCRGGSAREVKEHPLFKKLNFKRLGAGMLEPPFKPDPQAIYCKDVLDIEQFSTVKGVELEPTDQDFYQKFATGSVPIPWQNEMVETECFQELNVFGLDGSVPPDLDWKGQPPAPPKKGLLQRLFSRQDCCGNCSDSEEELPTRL
Series [6] has as its target Interleukin-1 receptor-associated kinase 4 (Homo sapiens, UniProt Q9NWZ3). Briefly: Inhibition of IRAK4 (unknown origin).
Series [7] addresses Serine/threonine-protein kinase PAK 6 (Homo sapiens, UniProt Q9NQU5). Description: Inhibition of PAK6 (unknown origin).
Series [8] addresses Protein kinase C eta type (Homo sapiens, UniProt P24723). Briefly: Inhibition of PRKCH (unknown origin).
The target in series [9] is Tyrosine-protein kinase SYK (Homo sapiens, UniProt P43405). Description: Inhibition of SYK (unknown origin).
Series [10] can be described thus: AUC (0 to infinity) in dog at 1.00 mg/kg, iv administered as single dose. It is filed as ADME, organism-based, Canis lupus familiaris. As to conditions: in vivo.
Series [11] deals with Mus musculus. Briefly: Antialzheimer activity in wildtype mouse assessed as number of Iba positive cells per FOV in somatosensory cortex at 1200 ppm administered as rodent chow starting from 1.5 months and measured after 4 months (reference value: 304 to 351). The class given is functional. As to conditions: route po, time 2.5 months, 1825 h.
Series [12] has as its system Mus musculus. Briefly: Antialzheimer activity in 5XFAD mouse assessed as time spent in perimeter zone at 1200 ppm administered as rodent chow for 10 to 24 weeks by Open field test (reference value: 169.1 to 285.1 sec). As to conditions: route po, time 10-24 weeks. It is filed as functional.
Series [13] can be described thus: Toxicity in wildtype mouse assessed as total number of arm entries at 1200 ppm administered as rodent chow for 10 to 24 weeks by Y-maze test (reference value: 14 to 35). Particulars: in vivo, po, time 10-24 weeks.
Series [14] concerns the target T1, Macrophage colony-stimulating factor 1 receptor (Mus musculus) (UniProt P09581).
T1 sequence (whole entry): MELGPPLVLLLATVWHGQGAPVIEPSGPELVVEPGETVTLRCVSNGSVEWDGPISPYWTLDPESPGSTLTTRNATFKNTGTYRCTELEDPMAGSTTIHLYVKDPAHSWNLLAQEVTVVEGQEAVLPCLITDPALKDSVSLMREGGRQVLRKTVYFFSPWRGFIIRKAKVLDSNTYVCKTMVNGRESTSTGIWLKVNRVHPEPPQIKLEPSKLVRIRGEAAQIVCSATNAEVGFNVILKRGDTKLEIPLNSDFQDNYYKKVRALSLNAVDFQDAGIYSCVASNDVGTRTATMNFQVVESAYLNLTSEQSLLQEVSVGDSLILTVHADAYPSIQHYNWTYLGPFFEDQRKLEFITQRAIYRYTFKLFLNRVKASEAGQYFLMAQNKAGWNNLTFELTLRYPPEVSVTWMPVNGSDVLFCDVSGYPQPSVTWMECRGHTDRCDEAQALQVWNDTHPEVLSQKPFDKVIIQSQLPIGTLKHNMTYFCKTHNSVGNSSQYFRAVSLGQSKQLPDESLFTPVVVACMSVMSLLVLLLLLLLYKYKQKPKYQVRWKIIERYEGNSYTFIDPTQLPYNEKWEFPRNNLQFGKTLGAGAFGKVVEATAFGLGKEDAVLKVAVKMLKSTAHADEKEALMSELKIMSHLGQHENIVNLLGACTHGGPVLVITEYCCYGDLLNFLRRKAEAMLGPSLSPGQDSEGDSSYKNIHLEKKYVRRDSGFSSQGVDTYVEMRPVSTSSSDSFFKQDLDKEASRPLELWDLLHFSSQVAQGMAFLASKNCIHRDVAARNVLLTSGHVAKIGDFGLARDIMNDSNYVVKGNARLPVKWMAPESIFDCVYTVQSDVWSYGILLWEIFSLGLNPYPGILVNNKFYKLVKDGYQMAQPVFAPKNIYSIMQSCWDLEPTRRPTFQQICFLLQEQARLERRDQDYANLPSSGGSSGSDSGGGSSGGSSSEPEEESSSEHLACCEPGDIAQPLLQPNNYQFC
Description: In vivo inhibition of CSF1R in wildtype mouse assessed as number of S100bteta positive cells per FOV in […] cortex at 1200 ppm administered as rodent chow for 10 to 24 weeks by immunolabelling based confocal microscopic analysis (reference value: 296 to 337). Particulars: route po, time 10-24 weeks. It is filed as functional.

The subject of series [15] is Mus musculus. Briefly: Antialzheimer activity in 5XFAD mouse assessed as number of Iba1 positive cells per FOV in subiculum at 1200 ppm administered as rodent chow starting from 1.5 months and measured after 7 months by immunolabeling based confocal microscopic analysis (reference value: 1284 to 1582). Particulars: route po, time 5.5 months, 4015 h. It is filed as functional.

Series [16] in a line: Effect on Siglech gene expression in wild type mouse thalamus at 1200 ppm administered as rodent chow starting from 1.5 months and measured after 7 months by RNA-Seq analysis (reference value: 2.864 to 4.605 RPKM). Particulars: route po, time 5.5 months, 4015 h. It is filed as functional.
Series [17] is described as follows: Effect on Cst7 gene expression in 5XFAD mouse hippocampus at 1200 ppm administered as rodent chow starting from 1.5 months and measured after 7 months by RNA-Seq analysis (reference value: 14.615 to 34.909 RPKM). It is filed as functional. As to conditions: route po, time 5.5 months, 4015 h.
A short description of series [18]: Effect on Rtn4r gene expression in wildtype mouse hippocampus assessed as percent change in Reads Per kilo base per Million mapped reads at 1200 ppm administered as rodent chow starting from 1.5 months and measured after 7 months by RNA-Seq analysis (reference value: 88.030 to 132.504 %). The class given is functional. As to conditions: route po, time 5.5 months, 4015 h.

Series [19] can be described thus: Prevention of Chrm3 gene downregulation in 5XFAD mouse hippocampus assessed as percent change in Reads Per kilo base per Million mapped reads at 1200 ppm administered as rodent chow starting from 1.5 months and measured after 7 months by RNA-Seq analysis (reference value: 46.176 to 86.158 %). The class given is functional. As to conditions: route po, time 5.5 months, 4015 h.

The target of series [20] is T1, Macrophage colony-stimulating factor 1 receptor (Mus musculus). Description: In vivo inhibition of CSF1R in wildtype mouse assessed as number of Iba1 positive cells per FOV in […] cortex at 1200 ppm administered as rodent chow starting from 1.5 months to 4 months followed by compound removal and measured after 1 months by immunolabelling based confocal microscopic analysis (reference value: 193 to 236). Particulars: route po, time 2.5 months. The class given is functional.

Sequence of Serine/threonine-protein kinase PAK 6 (Q9NQU5 whole entry): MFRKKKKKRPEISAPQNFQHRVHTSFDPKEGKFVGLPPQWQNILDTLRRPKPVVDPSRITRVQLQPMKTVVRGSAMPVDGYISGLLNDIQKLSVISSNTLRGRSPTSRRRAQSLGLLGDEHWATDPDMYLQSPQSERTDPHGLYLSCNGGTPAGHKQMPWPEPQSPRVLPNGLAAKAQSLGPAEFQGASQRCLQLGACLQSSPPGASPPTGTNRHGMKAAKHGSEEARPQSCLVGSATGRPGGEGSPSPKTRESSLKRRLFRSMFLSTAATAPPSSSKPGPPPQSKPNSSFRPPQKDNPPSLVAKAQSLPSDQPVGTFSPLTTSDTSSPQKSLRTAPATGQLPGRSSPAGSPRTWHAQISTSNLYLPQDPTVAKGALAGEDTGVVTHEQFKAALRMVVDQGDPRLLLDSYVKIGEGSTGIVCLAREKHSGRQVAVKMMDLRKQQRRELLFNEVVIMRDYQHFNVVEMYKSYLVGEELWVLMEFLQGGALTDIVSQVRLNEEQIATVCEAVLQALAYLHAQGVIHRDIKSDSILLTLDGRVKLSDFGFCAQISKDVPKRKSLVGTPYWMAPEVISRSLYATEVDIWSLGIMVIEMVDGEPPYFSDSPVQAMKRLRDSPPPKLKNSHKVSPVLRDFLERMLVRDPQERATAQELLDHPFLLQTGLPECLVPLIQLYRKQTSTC
Sequence of Ephrin type-B receptor 1 (P54762 whole entry): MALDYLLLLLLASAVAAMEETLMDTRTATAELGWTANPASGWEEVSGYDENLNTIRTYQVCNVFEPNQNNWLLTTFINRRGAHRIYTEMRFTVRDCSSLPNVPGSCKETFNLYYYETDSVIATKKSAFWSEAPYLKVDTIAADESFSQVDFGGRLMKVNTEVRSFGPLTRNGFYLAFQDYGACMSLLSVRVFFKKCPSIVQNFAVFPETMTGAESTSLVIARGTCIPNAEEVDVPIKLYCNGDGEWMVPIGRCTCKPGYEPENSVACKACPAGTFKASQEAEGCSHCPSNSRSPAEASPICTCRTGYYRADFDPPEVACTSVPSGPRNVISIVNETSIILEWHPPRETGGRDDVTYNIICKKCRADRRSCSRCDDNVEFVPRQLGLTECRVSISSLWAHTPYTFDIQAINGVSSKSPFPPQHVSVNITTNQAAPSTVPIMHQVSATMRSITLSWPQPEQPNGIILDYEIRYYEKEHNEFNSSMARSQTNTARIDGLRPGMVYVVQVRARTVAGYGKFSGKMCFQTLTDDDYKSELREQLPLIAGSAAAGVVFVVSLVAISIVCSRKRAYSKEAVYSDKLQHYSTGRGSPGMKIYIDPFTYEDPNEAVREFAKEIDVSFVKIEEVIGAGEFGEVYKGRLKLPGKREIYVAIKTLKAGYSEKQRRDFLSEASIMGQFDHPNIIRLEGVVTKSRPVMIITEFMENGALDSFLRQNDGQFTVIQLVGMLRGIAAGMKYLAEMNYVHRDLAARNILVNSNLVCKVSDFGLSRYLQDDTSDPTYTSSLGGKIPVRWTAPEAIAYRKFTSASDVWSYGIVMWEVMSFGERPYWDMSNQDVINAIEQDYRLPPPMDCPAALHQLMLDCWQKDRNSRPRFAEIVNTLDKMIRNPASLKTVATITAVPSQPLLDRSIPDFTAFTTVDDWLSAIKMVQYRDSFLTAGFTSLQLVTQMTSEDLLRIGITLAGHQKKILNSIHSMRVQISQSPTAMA
Sequence of Protein kinase C eta type (P24723 whole entry): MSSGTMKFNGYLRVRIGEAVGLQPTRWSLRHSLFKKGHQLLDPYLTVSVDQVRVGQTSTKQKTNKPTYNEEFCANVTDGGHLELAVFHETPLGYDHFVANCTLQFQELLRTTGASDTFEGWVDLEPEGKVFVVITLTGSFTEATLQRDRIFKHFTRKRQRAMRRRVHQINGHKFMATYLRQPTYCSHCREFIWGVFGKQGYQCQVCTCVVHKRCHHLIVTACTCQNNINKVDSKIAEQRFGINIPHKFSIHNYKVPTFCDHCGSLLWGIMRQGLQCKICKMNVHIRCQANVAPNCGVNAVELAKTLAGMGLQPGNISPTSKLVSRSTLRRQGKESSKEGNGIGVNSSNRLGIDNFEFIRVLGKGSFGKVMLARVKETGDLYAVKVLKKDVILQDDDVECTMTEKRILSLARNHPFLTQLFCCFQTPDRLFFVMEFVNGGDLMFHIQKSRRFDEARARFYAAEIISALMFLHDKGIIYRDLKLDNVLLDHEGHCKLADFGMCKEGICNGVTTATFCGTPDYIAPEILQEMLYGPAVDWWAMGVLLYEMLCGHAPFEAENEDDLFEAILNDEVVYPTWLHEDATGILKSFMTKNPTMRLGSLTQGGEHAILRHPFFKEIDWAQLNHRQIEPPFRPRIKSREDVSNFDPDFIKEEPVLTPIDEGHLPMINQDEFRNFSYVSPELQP
Sequence of Interleukin-1 receptor-associated kinase 4 (Q9NWZ3 whole entry): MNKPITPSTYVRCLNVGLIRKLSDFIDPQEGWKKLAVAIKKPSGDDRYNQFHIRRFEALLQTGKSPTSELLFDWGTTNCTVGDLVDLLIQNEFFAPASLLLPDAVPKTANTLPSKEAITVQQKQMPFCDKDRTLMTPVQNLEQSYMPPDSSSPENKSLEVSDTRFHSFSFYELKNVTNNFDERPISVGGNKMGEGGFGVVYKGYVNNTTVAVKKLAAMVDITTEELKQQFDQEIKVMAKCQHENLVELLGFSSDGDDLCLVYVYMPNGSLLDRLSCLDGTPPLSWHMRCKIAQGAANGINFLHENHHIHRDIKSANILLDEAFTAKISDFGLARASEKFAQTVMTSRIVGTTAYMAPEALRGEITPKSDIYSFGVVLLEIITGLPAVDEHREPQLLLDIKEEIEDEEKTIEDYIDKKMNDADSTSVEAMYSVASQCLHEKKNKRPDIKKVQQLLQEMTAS

`FC(F)(F)c1ccc(CNc2ccc(Cc3c[nH]c4ncc(Cl)cc34)cn2)cn1` [PEXIDARTINIB]: the Activity with Mus musculus [1] was determined as 229.
In the case of `COc1ncc(F)cc1CNc1ccc(Cc2c[nH]c3ncc(C)cc23)c(F)n1` [PLX-5622], the IC50 (in series [2]; in series [3]; in [4]; against Ephrin type-B receptor 1; in series [5]; in series [6]) was more than 1 µM in each case. Moreover, the IC50 in series [7], in series [8] and in series [9] was more than 1 µM throughout. Besides, the AUC(0-inf) in [10] is 6230 ng·h/mL. Also, the Activity worked out at 0 in the series with Mus musculus [11]; 14 in series [13]; 269 in series [14]; 25 with Mus musculus [15]; 0 RPKM in series [16]; 2.289 RPKM in [17]. The Activity in series [18] amounted to 89.887%; in series [19] it was 85.99%; in series [20] it was 51. Further, the Time in the series on Mus musculus [12] is recorded as 201.4 s.
